Bioassay records as filed in PubChem BioAssay.
A selection: hits, their analogues and other compounds. The true share with any hit is near 2.3%.
HTRA1 inhibitor = HTRA1 serine protease inhibitors, primary screen, biochemical, fluorescence polarization, HTS. inhibition, % at 5.96 µM. AID 504803, 2011. Q92743. recombinant HTRA1, FP-rhodamine activity-based probe. 0.5% of 340,000 active; in the data active = inhibition above about 36%;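 also: 0% = enzyme with DMSO and 100% = wells lacking enzyme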
SIAE inh = human SIAE inhibitors, primary screen, biochemical, fluorescence polarization, FP-Rh probe, 1536-well HTS; Sialate O-acetylesterase (Homo sapiens), Q9HAT2; SIAE FP-Rh probe binding; inhibition, % at 9.66 µM; 0.69% of 370,000 active;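 active = inhibition above a cutoff: mean of compounds within the control limits plus 3 SD of those, cut at about 17% in these data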;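 also: 0% = plate median of compound wells and 100% = probe without SIAE protein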
mABHD4 FP = ABHD4 inhibitors, primary screen, biochemical, fluorescence polarization, mouse. 0.54% of 370,000 active. inhibition, % at 8.92 µM. AID 720543, 2013. purified mABHD4, FP-Rh probe fluorescence polarization. (Lyso)-N-acylphosphatidylethanolamine lipase (Mus musculus), Q8VD66;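 active = inhibition exceeding the mean over every tested compound plus 3 SD, cut at about 30% in these data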;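 also: 0% = plate median of compound wells and 100% = S159A mutant with DMSO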
Target sequence (Q8VD66 whole entry, looked up): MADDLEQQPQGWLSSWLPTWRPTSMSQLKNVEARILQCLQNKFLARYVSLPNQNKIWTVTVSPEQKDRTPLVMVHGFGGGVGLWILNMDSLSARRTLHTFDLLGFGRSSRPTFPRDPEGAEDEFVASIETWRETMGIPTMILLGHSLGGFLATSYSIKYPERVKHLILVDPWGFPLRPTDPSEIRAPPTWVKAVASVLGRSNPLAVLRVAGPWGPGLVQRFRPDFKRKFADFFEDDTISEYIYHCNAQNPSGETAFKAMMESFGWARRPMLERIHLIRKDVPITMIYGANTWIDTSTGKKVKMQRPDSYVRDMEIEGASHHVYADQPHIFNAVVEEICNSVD
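Assay system: mABHD4 protein; medium: HEPES pH 7.0, NaCl, Pluronic buffer; dosing: 8.92 µM, single dose; schedule: 45 min + 60 min at 25 °C; signal: FP readout, ex 525 nm / em 598 nm; read-out: normalized percent inhibition of probe labeling; repeats: single replicate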
pPAFAH FP inh = pPAFAH enzyme inhibitors, primary screen, biochemical, fluorescence polarization, human. Platelet-activating factor acetylhydrolase (Homo sapiens), Q13093. recombinant pPAFAH, FP-rhodamine probe fluorescence polarization. inhibition, % at 3.39 µM. 1.5% of 330,000 active. AID 463082, 2010;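 active = inhibition above the mean inhibition across the screen plus 3 SD, cut at about 25% in these data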;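 also: inhibitors block binding of the rhodamine activity-based probe so polarization drops; 0% = enzyme with DMSO and 100% = wells lacking pPAFAH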
TCR-CD3 inh = inhibitors of human TCR-CD3 interaction, primary screen, biochemical, fluorescence, TAMRA-labeled TCR probe; inhibition, % at 9.4 µM; T-cell receptor (TCR); 0.37% of 360,000 active;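 also: recombinant mutant TCR 2C K166C tagged with TAMRA read by polarization; 0% = receptor in buffer alone and 100% = receptor with positive control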
BSA probe FL = compounds interfering with TAMRA-BSA probe, counter-screen for TCR-CD3 interaction inhibitor project, biochemical, fluorescence, TAMRA-labeled BSA; AID 652035, 2013; 10% of 1,200 active; inhibition, % at 9.4 µM; shares compounds with TCR-CD3 inh; TAMRA-labeled BSA probe fluorescence counterscreen; in the data active = inhibition above about 23%;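 also: 0% = buffer low control and 100% = reference high control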
TCR-CD3 inh conf = TCR-CD3 interaction inhibitors, retest, confirmation, biochemical, fluorescence, TAMRA-labeled TCR probe. shares compounds with TCR-CD3 inh. TAMRA-labeled TCR probe fluorescence binding assay. inhibition, % at 9.4 µM. 48% of 1,200 active. AID 652036, 2013
* marks the source's active call; other numbers are inactive results; / = not tested or not shown. Rule as the data show it, unless noted: active = inhibition above about 19%; inactive = the rest.

SMILES	HTRA1 inhibitor	SIAE inh	mABHD4 FP	pPAFAH FP inh	TCR-CD3 inh	BSA probe FL	TCR-CD3 inh conf
CCN(CC)C(=O)C1=C(C)N(CCCOC)C(=O)C(CC(=O)NCCCCc2ccccc2)C1 (stereo not drawn)	8	2	1	/	-7	/	/
O=C(O)c1ccccc1OCc1ccccc1Br	2	-1	4	2	1	/	/
O=C(Nc1ccc(-c2csc(Nc3ccc(Cl)cc3)n2)cc1)c1cc([N+](=O)[O-])cc(C(F)(F)F)c1	-7	15	-9	5	-5	/	/
C[C@@H]1CN([C@H](C)CO)C(=O)c2cc(NS(=O)(=O)c3cccs3)ccc2O[C@H]1CN(C)Cc1ccccc1	-3	-12	4	7	1	/	/
COc1ncnc2c1NC1=C(S2)C(=NCCC(=O)O)CC(C)(C)C1	15	-5	12	7	29*	53*	41*
Oc1ccc(C=NNC(=S)Nc2ccc(F)cc2)c(O)c1	34	13	19	/	20*	-15	9
CCN1CCN(Cc2ccc(NC(=O)c3ccc(C)c(NC(=O)c4cc(-c5ccc(Br)cc5)n[nH]4)c3)cc2C(F)(F)F)CC1	-100	-57	-35	-26	26*	8	8
COc1ccc(S(=O)(=O)O)cc1P(=O)(c1ccccc1)c1ccccc1	8	-1	5	6	5	/	/
c1coc(-c2nnc(-c3ccco3)nn2)c1	11	14	27	32*	28*	-10	16
Cc1ccc2nc(-c3cccc(Br)c3)c(Cc3ccccc3)n2c1	/	-10	-10	/	114*	0	-1
O=C1CC(N(CCc2ccccc2)C(=S)Nc2ccccc2)C(=O)N1c1ccc(Br)cc1 (stereo not drawn)	-139	-140	-118	-32	24*	3	3
COC(=O)[C@]12C[C@H](CC(=O)NCc3ccc(OC)c(OC)c3)C(=O)N(Cc3ccco3)C1=C[C@H](COCc1ccccc1)O[C@@H]2C	/	-11	-6	/	/	/	/
CCOc1ccc(CCN2CN(C3CCCCC3)CNC2=S)cc1OCC	-1	-4	-5	1	1	/	/
NS(=O)(=O)c1ccc(NC(=O)c2cccc(N3C(=O)c4ccccc4C3=O)c2)cc1	-6	-23	-13	8	25*	-1	30*
COc1cccc(-c2nnc(SCC(=O)OC(C)C)n2-c2ccc(Cl)cc2)c1	/	0	-2	/	/	/	/
COc1ccc(NC(=O)N(C)C[C@@H]2OCc3cn(nn3)CCCC(=O)N([C@H](C)CO)C[C@H]2C)cc1	4	10	11	/	32*	2	1
CN1CCN(C(=O)c2cc3c(c(-c4cccc(-c5cccnc5)c4)n2)[C@@H](CCO)N(C(=O)CC2CC2)C3)CC1	/	3	-9	/	25*	1	0
COc1cc(OC)c2c(c1O)OC(c1ccccc1)CC2=O (stereo not drawn)	25	4	7	20	39*	-6	19*
C/C(=N\NC(=O)c1nnn(-c2nonc2N)c1-c1ccccc1)c1ccccc1O	23	0	-4	13	49*	-7	30*
Cc1ccc(C(=O)Nc2scc(-c3ccccc3)c2C(=O)O)cc1	-14	-2	1	-17	-2	/	/
CC[C@]12c3[nH]c4cc(CCC(=O)N(C)C)ccc4c3CCN1C(=O)[C@@H](CC(=O)NCCN1CCOCC1)C[C@@H]2C(=O)N1CCN(C(=O)c2ccco2)CC1	3	3	-1	-1	1	/	/
CN(Cc1ccccc1)C(=O)C(=O)c1c[nH]c2ccccc12	-4	-6	-5	/	-1	/	/
O=C(OCC#CCSc1nnc(-c2cccs2)o1)c1ccc(F)cc1	/	-4	-5	/	/	/	/
N#Cc1ccc(-c2cccc3nccn23)cc1	/	4	0	/	-6	/	/
Cc1ccc(C(=O)OCC(=O)NNC(=O)COc2ccc(Cl)cc2)c(O)c1	7	-1	2	9	27*	1	12
COCCCn1c(=N)c(C(N)=S)cc2c(=O)n3cccc(C)c3nc21	27	4	1	8	28*	-4	12
